Assay [1] deals with Butyrylcholinesterase (Rattus norvegicus, UniProt Q9JKC1). Nature of the assay: (§1) Inhibition of BuChE in Wistar rat plasma using acetylthiocholine iodide as substrate after 0.5 hrs by Ellman's method. For orientation: In Ellman's method for cholinesterases, released thiocholine reacts with DTNB.
The target of assay [2] is Butyrylcholinesterase (Rattus norvegicus) (UniProt Q9JKC1). Described as §1.
The target of assay [3] is T1, Acetylcholinesterase (Rattus norvegicus) (UniProt P37136).
T1 sequence (whole entry): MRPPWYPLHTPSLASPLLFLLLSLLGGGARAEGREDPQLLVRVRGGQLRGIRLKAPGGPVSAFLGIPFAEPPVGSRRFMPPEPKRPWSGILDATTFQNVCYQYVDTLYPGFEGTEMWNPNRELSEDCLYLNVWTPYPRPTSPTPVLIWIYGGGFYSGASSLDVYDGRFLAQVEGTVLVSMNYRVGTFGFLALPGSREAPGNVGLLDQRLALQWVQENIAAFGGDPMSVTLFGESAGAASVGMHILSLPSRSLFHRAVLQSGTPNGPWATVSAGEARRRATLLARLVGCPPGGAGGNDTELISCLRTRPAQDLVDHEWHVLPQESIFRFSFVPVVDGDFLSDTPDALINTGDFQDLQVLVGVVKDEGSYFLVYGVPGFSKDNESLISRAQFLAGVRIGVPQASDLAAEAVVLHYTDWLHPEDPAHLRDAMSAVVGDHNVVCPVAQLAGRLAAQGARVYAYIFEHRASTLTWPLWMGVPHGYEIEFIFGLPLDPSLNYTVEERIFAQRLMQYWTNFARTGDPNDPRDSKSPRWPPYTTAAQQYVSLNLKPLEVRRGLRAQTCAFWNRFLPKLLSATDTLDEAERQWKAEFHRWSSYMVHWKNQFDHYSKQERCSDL
Kind of assay: (§2) Inhibition of AChE in Wistar rat brain homogenate using acetylthiocholine iodide as substrate after 0.5 hrs by Ellman's method. Type of assay: tissue-based. In short, it runs like this: (§3)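 Male Wistar ST rats (8–10 weeks old). Inhibitor is preincubated with homogenate (3:10 v/v) for 0.5 h at 37 °C. Ellman assay in 0.1 M phosphate with DTNB (10 mM stock) and acetylthiocholine (75 mM stock). A412 is recorded for 2 min at 25 °C, and the last-minute change gives activity. Four dose-response curves.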

Assay [4] concerns the target T2, Acetylcholinesterase (Rattus norvegicus, UniProt P37136).
T2 sequence (P37136 whole entry): T1 sequence (whole entry)
Described as §2. Type of assay: tissue-based. A digest of the protocol: as §3

For assay [5], the species on record is Rattus norvegicus. Nature of the assay: Selectivity ratio of IC50 for BuChE in Wistar rat plasma to IC50 for AChE in Wistar rat brain homogenate. Type of assay: tissue-based.

Structures are written as SMILES. Some results are limits rather than exact numbers.

Chain of Butyrylcholinesterase (Q9JKC1 whole entry): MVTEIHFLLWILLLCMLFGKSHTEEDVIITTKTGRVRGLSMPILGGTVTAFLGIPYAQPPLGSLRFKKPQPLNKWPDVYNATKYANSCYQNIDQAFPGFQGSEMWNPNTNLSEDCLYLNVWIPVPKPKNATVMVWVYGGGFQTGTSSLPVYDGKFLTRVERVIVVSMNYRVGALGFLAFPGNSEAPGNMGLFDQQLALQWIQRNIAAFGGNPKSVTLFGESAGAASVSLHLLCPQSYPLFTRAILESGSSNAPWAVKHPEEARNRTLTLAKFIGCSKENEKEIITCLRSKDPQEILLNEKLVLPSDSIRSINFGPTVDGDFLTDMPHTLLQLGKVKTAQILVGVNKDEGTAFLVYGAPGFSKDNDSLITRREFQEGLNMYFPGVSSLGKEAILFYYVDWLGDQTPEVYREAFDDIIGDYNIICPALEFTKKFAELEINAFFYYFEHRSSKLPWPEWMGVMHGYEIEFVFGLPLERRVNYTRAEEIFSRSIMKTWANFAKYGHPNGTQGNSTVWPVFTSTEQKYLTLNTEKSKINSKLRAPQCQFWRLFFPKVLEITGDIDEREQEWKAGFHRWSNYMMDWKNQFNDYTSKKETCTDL
Chain of Butyrylcholinesterase (Rattus norvegicus) (Q9JKC1 as listed by the source): as the sequence (Q9JKC1 whole entry) above

What is called IC50 is the concentration needed to halve the response being measured. Low values mean greater potency, high ones weaker potency. As for `CC[C@]12CCN(C)[C@@H]1N(C)c1ccc(OC(=O)Nc3ccccc3)cc12`, the IC50 in assay [1] was 36.2 µM; in assay [4] it was 0.373 µM. The inhibition result in assay [2] and in assay [3] was “Dose-dependent effect” throughout. Moreover, the Ratio IC50 in assay [5] worked out at 97.

`C=CCC12CCN(C)C1N(C)c1ccc(OC(=O)Nc3ccc(F)cc3)cc12` (racemic): the IC50 is greater than 100 µM in assay [1] and 4.36 µM in assay [4]. In addition, the inhibition entry in assay [2] and in assay [3] was “Dose-dependent effect” each time. Further, the Ratio IC50 in assay [5] is greater than 23.

Take `CCCC12CCN(C)C1N(C)c1ccc(OC(=O)Nc3ccccc3)cc12` (racemic): the IC50 in assay [1] is greater than 100 µM; in assay [4], 3.66 µM. Also, the inhibition result in assay [2] and in assay [3] was “Dose-dependent effect” each time. In assay [5], the Ratio IC50 is greater than 27.

As to `C=CCC12CCN(C)C1N(C)c1ccc(OC(=O)Nc3ccccc3)cc12` (racemic), the IC50 in assay [1] was greater than 100 µM; in assay [4], 3.77 µM. For the same molecule, the inhibition result in assay [2] and in assay [3] was “Dose-dependent effect” throughout. Besides, the Ratio IC50 in assay [5] was greater than 27.

With `CCC(C)(C)[C@@]12CCN(C)[C@@H]1N(C)c1ccc(OC(=O)Nc3ccccc3)cc12`, the IC50 in assay [1] was greater than 100 µM; in assay [4], 9.5 µM. The inhibition result in assay [2] and in assay [3] was “Dose-dependent effect” in each case. Also, the Ratio IC50 in assay [5] was greater than 11.

`CNC(=O)Oc1ccc2c(c1)[C@]1(C)CCN(C)[C@@H]1N2C` [PHYSOSTIGMINE] registered an IC50 in assay [1] of 0.0584 µM. Moreover, the inhibition entry in assay [2] and in assay [3] was “Dose-dependent effect” in each case.

In the case of `C=CCC12CCN(C)C1N(C)c1ccc(OC(=O)Nc3ccccc3F)cc12` (racemic), the IC50 in assay [1] is 87.3 µM; in assay [4], 3.55 µM. Besides, the inhibition result in assay [2] and in assay [3] was “Dose-dependent effect” in each case. In addition, the Ratio IC50 in assay [5] stood at 25.

As to `C=C[C@@]12CCN(C)[C@@H]1N(C)c1ccc(OC(=O)Nc3ccccc3)cc12`, the IC50 in assay [1] came out at 41.9 µM; in assay [4] it was 0.644 µM. Further, the inhibition result in assay [2] and in assay [3] was “Dose-dependent effect” in each case. In addition, the Ratio IC50 in assay [5] stood at 65.

As to `C=CCC12CCN(C)C1N(C)c1ccc(OC(=O)Nc3ccc(Br)cc3)cc12` (racemic), the IC50 in assay [1] and in assay [4] was greater than 10 µM in each case. Further, the inhibition result in assay [2] and in assay [3] was “Dose-dependent effect” in each case.

With `C=CCC12CCN(C)C1N(C)c1ccc(OC(=O)Nc3ccc(C(C)C)cc3)cc12` (racemic), the IC50 in assay [1] and in assay [4] was greater than 10 µM each time. Besides, the inhibition result in assay [2] and in assay [3] was “Dose-dependent effect” in each case.

As to `CCC(C)(C)C12CCN(C)C1N(C)c1ccc(OC(=O)Nc3ccccc3)cc12` (racemic), the IC50 was greater than 100 µM in assay [1] and 18.4 µM in assay [4]. For the same molecule, the inhibition entry in assay [2] and in assay [3] was “Dose-dependent effect” each time. In addition, in assay [5], the Ratio IC50 is greater than 5.4.

As to `CCC12CCN(C)C1N(C)c1ccc(OC(=O)Nc3ccccc3)cc12` (racemic), the figures for the concentration for half-maximal inhibition (IC50) in assay [1] and in assay [4] were 30 µM and 0.397 µM, respectively. Further, the inhibition result in assay [2] and in assay [3] was “Dose-dependent effect” in each case. Besides, the Ratio IC50 in assay [5] came out at 76.

With `C=CC[C@]12CCN(C)[C@@H]1N(C)c1ccc(OC(=O)Nc3ccccc3)cc12`, the IC50 is greater than 100 µM in assay [1] and 1.26 µM in assay [4]. Also, the inhibition entry in assay [2] and in assay [3] was “Dose-dependent effect” in each case. In addition, the Ratio IC50 in assay [5] is greater than 79.

On to `CN1CC[C@@]2(C)c3cc(OC(=O)Nc4ccccc4)ccc3N(C)C12` (stereo partly specified), for which the IC50 is 30 µM in assay [1] and 0.0283 µM in assay [4]. The inhibition entry in assay [2] and in assay [3] was “Dose-dependent effect” each time. Also, the Ratio IC50 in assay [5] came to 1100.

On to `C=CCC12CC(=O)N(C)C1N(C)c1ccc(OC(=O)Nc3ccccc3)cc12` (racemic), for which the IC50 in assay [1] was determined as 65.3 µM; in assay [4], 4.73 µM. The inhibition result in assay [2] and in assay [3] was “Dose-dependent effect” throughout. Further, in assay [5], the Ratio IC50 amounted to 14.

Turning to `C=CC12CCN(C)C1N(C)c1ccc(OC(=O)Nc3ccccc3)cc12` (racemic), the IC50 was greater than 30 µM in assay [1] and 0.749 µM in assay [4]. The inhibition entry in assay [2] and in assay [3] was “Dose-dependent effect” in each case. In addition, the Ratio IC50 in assay [5] is greater than 40.

Values taken from ChEMBL document CHEMBL2057067, “Synthesis of phenserine analogues and evaluation of their cholinesterase inhibitory activities” (Bioorg Med Chem, 2012).
